This is a sample that favours compounds with a hit; in the whole collection about 3.7% have one here.
ROMK mod: modulates human ROMK potassium channel activity. Tet-inducible ROMK, thallium flux fluorescence; actives lie on both sides. B-score at 10 µM. AID 1918. P48048. 130,000 compounds, 2% hits;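 active means signal ratio slope over the read window, or its plate-corrected B-score, at least 3 SD from the plate mean, either direction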;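 further: B-score of the F/F0 ratio slope over 7 to 12 s after thallium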
Target sequence (P48048 whole entry, looked up): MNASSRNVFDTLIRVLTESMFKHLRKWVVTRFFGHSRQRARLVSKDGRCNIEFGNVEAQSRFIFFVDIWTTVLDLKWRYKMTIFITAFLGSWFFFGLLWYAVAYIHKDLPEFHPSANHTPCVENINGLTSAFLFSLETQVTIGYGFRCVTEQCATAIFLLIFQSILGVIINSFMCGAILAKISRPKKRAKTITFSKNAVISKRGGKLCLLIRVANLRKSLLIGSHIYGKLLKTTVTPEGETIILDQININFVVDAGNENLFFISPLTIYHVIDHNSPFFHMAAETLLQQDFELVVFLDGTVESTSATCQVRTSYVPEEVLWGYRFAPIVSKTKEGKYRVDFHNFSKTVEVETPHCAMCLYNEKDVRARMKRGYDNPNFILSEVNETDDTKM
DTT redox prof: compounds producing H2O2 with reducing agent – biochemical, NIH compound library profiling, artefact control for MLSCN library redox annotation, primary screen. activation, % at 10 µM. 200,000 compounds, 0.03% hits. DTT-dependent redox cycling H2O2, phenol red/HRP absorbance; 100% = 100 µM peroxide control, 0% = buffer;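 active means activation of at least 50% relative to the plate's high and low controls in the primary single-dose screen; inactive means activation below 50%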;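 further: compound incubated with DTT at 0.8 mM final as the reducing agent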
MT stabilizer: microtubule stabilizers in HeLa cells. HeLa tubulin immunostaining HCS, 24 h; share of cells brighter than vehicle mean+2SD. % tubulin-high responders, % at 10 µM. 200,000 compounds, 0.83% hits;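 active means plate Z-score above 3 for both tubulin-high and condensed-nucleus cell shares, with cell loss under 80%, at 10 µM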;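 further: anti alpha tubulin signal scored within the nucleus-defined area of each cell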
b-catenin transl: alters nuclear translocation of beta-catenin in HeLa cells. immunofluorescence imaging. nuclear translocation activity, % at 5 µM. 190,000 compounds, 0.3% hits;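 active means nuclear translocation activity above 50% at 5 µM, with a well cell count of 50 or more; inconclusive means wells under 50 cells across six images, flagged as toxic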;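 further: per-cell ratio of nuclear to cytoplasmic median beta-catenin stain intensity; plate controls were DMSO negative control for no effect and GSK-3 inhibitor IX positive control for full effect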
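System: Human HeLa cells, endogenous beta-catenin | Compound dosing: 5 µM primary, 0.02–20 µM confirmation | Timing: 24 h compound exposure at 37°C, 5% CO2 | Measured by: Fluorescence imaging of beta-catenin antibody stain plus DAPI | Read-out basis: % activation of per-cell nuclear versus cytoplasmic median beta-catenin signal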
KCC2 mod: KCC2 (human) Cl- transport modulation | KCC2 cells, thallium flux FluoZin-2 fluorescence | 190,000 compounds, 2.2% hits | Q9H2X9 | B-score of Tl+ flux slope (higher = more flux/activation; lower = inhibition) at 10 µM | AID 1456;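 active means thallium flux slope and its plate-corrected score both differing from the plate sample mean at a set confidence after two filtering rounds, in either direction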;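 further: slope of fluorescence scaled to starting intensity during 10 to 20 s after thallium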
KCC2 sec1: KCC2 (human) modulation, secondary assay | shares compounds with KCC2 mod | HEK293-KCC2, thallium flux, FluoZin2 fluorescence; stronger effect = higher value | AID 1713 | normalised thallium flux (F/F0 slope) at 10 µM | 3,700 compounds, 15% hits;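 active means thallium flux slope above the same plate's solvent-only control mean plus 3 SD; inconclusive means the two replicate wells disagree; inactive means no significant difference from solvent-only control wells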
KCC2 bumet counter: thallium flux persisting under bumetanide in KCC2 cells, counter-screen secondary assay | normalized thallium flux at 10 µM | shares compounds with KCC2 mod | HEK293-KCC2 + bumetanide/ouabain, thallium flux FluoZin2; stronger effect = higher value | AID 1714 | 3,700 compounds, 49% hits;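 active means thallium entry rate above the same plate's blocked-transporter control wells by more than 3 SD; inconclusive means the two repeat wells disagree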;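 further: raw slope of fluorescence over initial fluorescence between 10 and 20 s after thallium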
KCC2 sec2: confirmation of human KCC2 transport modulators. normalized thallium flux at 10 µM. shares compounds with KCC2 mod. HEK293-KCC2, thallium flux FluoZin2 fluorescence; actives lie on both sides; F/F0 rise rate, 10–20 s post-thallium. 3,700 compounds, 23% hits;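 active means thallium flux slope more than 3 SD above or below the plate's solvent-only control mean, mostly below; inconclusive means the two repeat wells disagreed; inactive means no significant shift from solvent-only controls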;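 further: raw slope with 0.1% DMSO as baseline and bumetanide as block control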
HEK293 Tl flux: acts in parental HEK cells, KCC2 counter-screen; shares compounds with KCC2 mod; HEK293 parental cells, thallium flux FluoZin2, ouabain; baseline-ratio fluorescence slope, 10–20 s after thallium; thallium flux rate (normalised fluorescence) at 10 µM; 3,700 compounds, 46% hits;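 active means thallium flux rate significantly above the same plate's solvent-only control wells, beyond their mean plus 3 SD; inconclusive means the two replicate wells gave conflicting results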
KCC2 retest ouab: confirmation of human KCC2 modulators with ouabain; shares compounds with KCC2 mod; HEK293-KCC2, thallium flux FluoZin2 fluorescence; bidirectional: low = inhibitor, high = activator; raw Tl+ flux slope (below DMSO = inhibition, above = activation) at 10 µM; 3,700 compounds, 48% hits; AID 1717;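 active means thallium flux slope beyond 3 SD from same-plate DMSO control mean in most replicates, usually higher, sometimes lower; inconclusive means repeat tests gave conflicting results; inactive means no significant difference from controls in most replicates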;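 further: slope of initial-normalized fluorescence between seconds 10 and 20 after thallium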
HEK293 Tl flux2: acts in parental HEK cells, second KCC2 counter-screen; thallium flux slope at 10 µM; HEK293 parental, thallium flux FluoZin-2 fluorescence slope; shares compounds with KCC2 mod; 3,700 compounds, 33% hits; AID 1718;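 active means thallium flux slope above the same plate's solvent-control mean plus 3 SD in both duplicate wells; inconclusive means duplicate wells that disagreed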;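 further: run without ouabain in cells lacking the KCC2 cotransporter; slope of fluorescence scaled to its starting value between 10 and 20 s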
* = called active by the depositor; ? = inconclusive; · = no result shown.

SMILES | ROMK mod | DTT redox prof | MT stabilizer | b-catenin transl | KCC2 mod | KCC2 sec1 | KCC2 bumet counter | KCC2 sec2 | HEK293 Tl flux | KCC2 retest ouab | HEK293 Tl flux2
COC(=O)c1sc(S(=O)(=O)Nc2ccc(Br)cc2)c(C(=O)OC)c1C | 0.39 | 0 | 3 | 0 | 0.31 | · | · | · | · | · | ·
O=C1CCN(c2ccc([N+](=O)[O-])cc2F)CC1 | -0.026 | -2 | 7 | 0 | 0.32 | · | · | · | · | · | ·
Cc1cc(SCC(=O)NC(=O)NCc2ccco2)nc2c(C)cccc12 | · | -2 | 5 | -3 | 4.4* | 0.0076 | 0.0063* | 0.034 | 0.019* | ? | 0.016*
CCCCCC(=O)C(=O)c1ccc(O)cc1O | · | · | · | 0 | · | · | · | · | · | · | ·
O=C(Nc1ccccc1F)c1ccc(CSc2ccccc2)o1 | · | 0 | 5 | 1 | -5.1* | 0.0087 | 0.0058 | 0.025* | 0.006 | 0.013* | 0.0091
CCN(CC)S(=O)(=O)c1ccc(C(=O)OCn2c(SC)nnc(C)c2=O)cc1 | -0.36 | 0 | 3 | -2 | -1.2 | · | · | · | · | · | ·
Cc1ccnc(NC(=S)NC(=O)c2cncc(Br)c2)c1 | -0.11 | 0 | 4 | -1 | 8.5* | 0.0068 | 0.019* | 0.032 | 0.015* | ? | 0.014*
Cc1sc2ncnc(SCC(=O)c3ccc(O)cc3O)c2c1C | · | · | · | -1 | 102* | 0.01* | 0.087* | 0.076* | 0.076* | 0.078* | 0.055*
CCOc1ccc(/C=C2\SC(=S)N(NS(=O)(=O)c3ccccc3)C2=O)cc1OC | · | · | · | -2 | 7* | ? | 0.028* | 0.034 | 0.014* | ? | 0.018*
CCN(CC)C(=O)Cn1cc(C(=O)C(=O)N2CC=C(c3ccccc3)CC2)c2ccccc21 | · | 0 | 2 | 0 | -1.2 | · | · | · | · | · | ·
O=C(Cn1cnc2c(nnn2Cc2ccccc2F)c1=O)NCc1ccco1 | 0.88 | -1 | 6 | -2 | · | 0.0093 | 0.0066 | ? | 0.0081 | 0.018* | 0.011
Cc1cc(C(=O)COc2ccccc2C(N)=O)c(C)n1CC1CCCO1 (stereo not drawn) | -1.3 | -2 | 8 | -2 | -0.66 | · | · | · | · | · | ·
O=C(CCNS(=O)(=O)c1ccc(Br)s1)NC1CCCC1 | · | -2 | 3 | -2 | -0.14 | · | · | · | · | · | ·
O=C(OCn1ncc(Cl)c(Cl)c1=O)c1cccc(C(F)(F)F)c1 | · | 1 | 2 | 0 | · | 0.0092 | ? | 0.033 | 0.0059* | 0.015* | 0.012
COc1ccc(-c2cn3cccnc3n2)cc1F | · | 0 | 4 | -4 | -0.085 | · | · | · | · | · | ·
O=C(Nc1ccc(S(=O)(=O)NCc2ccco2)cc1)c1ccc2ccccc2n1 | -0.0069 | 5 | 6 | -3 | · | 0.0087 | 0.0061 | 0.035 | 0.0046 | 0.02 | 0.011
CN(CC(=O)Nc1cccc([N+](=O)[O-])c1)S(=O)(=O)c1ccccc1 | -0.03 | 0 | 1 | 0 | -0.22 | · | · | · | · | · | ·
CCN(CC)Cc1c(O)ccc2c(C)c(CC(=O)OC)c(=O)oc12 | 0.18 | 0 | 3 | · | · | 0.0073 | ? | 0.033 | 0.0077 | 0.019 | 0.012
CC1CCN(C(=S)NC(=O)c2cccs2)CC1 | · | -1 | 2 | -1 | 56* | 0.033* | 0.083* | ? | 0.055* | 0.069* | 0.019*
